One block for each molecule: values may come before it. Activity calls are given as the source filed them. No cut-off for these calls is given here.
What was measured:
[1] = biological target: Glutathione S-transferase P (Homo sapiens) (UniProt P09211); assay: Induction of GSTP1 degradation in human HeLa cells at 40 to 80 uM measured after 3 hrs by Western blot analysis; format: cell-based; details: dose 40-80 µM
Outline: (§1)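 GSTP protein in whole-cell lysates, detected by Western blot with specific antibodies after 3 h compound exposure. HeLa (high GSTP expression) treated at 40 or 80 μM or over a dose range; A549 and HT1080 cells (high or medium GSTP) also tested. Blots representative of three independent experiments.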

[2] = biological target: Glutathione S-transferase P (Homo sapiens) (UniProt P09211); assay: Inhibition of recombinant human N-terminal His-tagged GSTP1 (1 to 210 residues) expressed in Escherichia coli at 100 uM using reduced GSH as substrate measured after 0.5 hrs by CDNB assay
Outline: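 GSTP catalytic activity followed via GSH–CDNB conjugation, read as absorbance at 340 nm specific to the conjugate. Compounds tested up to 100 μM.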

[3] = biological target: Glutathione S-transferase P (Homo sapiens) (UniProt P09211); assay: Induction of GSTP1 degradation in human HeLa cells measured after 3 hrs in presence of protein synthesis inhibitor cycloheximide by Western blot analysis; format: cell-based
Outline: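 HeLa cells pretreated with cycloheximide, then exposed to compound over a dose range for 3 h. GSTP in total lysates read by Western blot with specific antibodies. Blots representative of three independent experiments.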

HeLa [4] = assay: Induction of apoptosis in human HeLa cells assessed as necrotic cells at 40 uM measured after 3 hrs by Annexin V-FITC/propidium iodide staining based flow cytometry (reference value: 0.61%); format: functional
HeLa [5] = assay: Induction of apoptosis in human HeLa cells assessed as viable cells at 80 uM measured after 3 hrs by Annexin V-FITC/propidium iodide staining based flow cytometry (reference value: 91.43%); format: functional; details: read-out: Activity
HeLa [6] = assay: Induction of apoptosis in human HeLa cells assessed as viable cells at 10 uM measured after 3 hrs by Annexin V-FITC/propidium iodide staining based flow cytometry (reference value: 91.43%); format: functional; details: read-out: Activity
HeLa [7] = assay: Induction of apoptosis in human HeLa cells assessed as viable cells at 40 uM measured after 3 hrs by Annexin V-FITC/propidium iodide staining based flow cytometry (reference value: 91.43%); format: functional; details: read-out: Activity
HeLa [8] = assay: Induction of apoptosis in human HeLa cells assessed as necrotic cells at 80 uM measured after 3 hrs by Annexin V-FITC/propidium iodide staining based flow cytometry (reference value: 0.61%); format: functional
HeLa [9] = assay: Induction of apoptosis in human HeLa cells assessed as early apoptotic cells at 10 uM measured after 3 hrs by Annexin V-FITC/propidium iodide staining based flow cytometry (reference value: 4.37%); format: functional
HeLa [10] = assay: Induction of apoptosis in human HeLa cells assessed as late apoptotic cells at 80 uM measured after 3 hrs by Annexin V-FITC/propidium iodide staining based flow cytometry (reference value: 3.59%); format: functional
[11] = biological target: Glutathione S-transferase P (Homo sapiens) (UniProt P09211); assay: Induction of GSTP1 degradation in human HeLa cells assessed as increase in JNK phosphorylation at 5 to 80 uM measured after 3 hrs by Western blot analysis; format: cell-based; details: dose 5-80 µM
Outline: (§2)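 HeLa cells exposed to compound for 3 h. Total cell lysates probed by Western blot with specific antibodies for phospho-JNK, phospho-c-Jun and total JNK. Total JNK bands quantified by densitometry. Representative of three independent experiments.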

[12] = biological target: Glutathione S-transferase P (Homo sapiens) (UniProt P09211); assay: Induction of GSTP1 degradation in human HeLa cells at 40 uM measured after 3 hrs by Western blot analysis relative to control; format: cell-based; outline: as §1
HeLa [13] = assay: Induction of apoptosis in human HeLa cells assessed as early apoptotic cells at 40 uM measured after 3 hrs by Annexin V-FITC/propidium iodide staining based flow cytometry (reference value: 4.37%); format: functional
HeLa [14] = assay: Induction of apoptosis in human HeLa cells assessed as late apoptotic cells at 10 uM measured after 3 hrs by Annexin V-FITC/propidium iodide staining based flow cytometry (reference value: 3.59%); format: functional
HeLa [15] = assay: Induction of apoptosis in human HeLa cells assessed as necrotic cells at 10 uM measured after 3 hrs by Annexin V-FITC/propidium iodide staining based flow cytometry (reference value: 0.61%); format: functional
[16] = biological target: Glutathione S-transferase P (Homo sapiens) (UniProt P09211); assay: Induction of GSTP1 degradation in human HeLa cells measured after 3 hrs by Western blot analysis; format: cell-based; outline: as §1
HeLa [17] = assay: Induction of apoptosis in human HeLa cells assessed as early apoptotic cells at 20 uM measured after 3 hrs by Annexin V-FITC/propidium iodide staining based flow cytometry (reference value: 4.37%); format: functional
HeLa [18] = assay: Induction of apoptosis in human HeLa cells assessed as viable cells at 20 uM measured after 3 hrs by Annexin V-FITC/propidium iodide staining based flow cytometry (reference value: 91.43%); format: functional; details: read-out: Activity
[19] = biological target: Glutathione S-transferase P (Homo sapiens) (UniProt P09211); assay: Induction of GSTP1 degradation in human HeLa cells assessed as increase in c-Jun phosphorylation at 5 to 80 uM measured after 3 hrs by Western blot analysis; format: cell-based; details: dose 5-80 µM; outline: as §2
[20] = biological target: Glutathione S-transferase P (Homo sapiens) (UniProt P09211); assay: Induction of GSTP1 degradation in human HT-1080 cells at 5 to 80 uM measured after 3 hrs by Western blot analysis; format: cell-based; details: dose 5-80 µM; outline: as §1
[21] = biological target: Glutathione S-transferase P (Homo sapiens) (UniProt P09211); assay: Induction of GSTP1 degradation in human HeLa cells at 80 uM measured after 3 hrs in presence of vacuolar type H (+)-ATPase inhibitor bafilomycin A1 by Western blot analysis; format: cell-based
Outline: (§3)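 HeLa cells cotreated with test compound plus bortezomib (20S proteasome inhibitor), PYR-41 (E1 ubiquitin-activating enzyme inhibitor) or bafilomycin A1 (V-ATPase inhibitor, blocks autophagosome–lysosome fusion). GSTP in total cell lysates then detected by Western blot with specific antibodies. Representative of three independent experiments.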

HeLa [22] = assay: Induction of apoptosis in human HeLa cells assessed as late apoptotic cells at 40 uM measured after 3 hrs by Annexin V-FITC/propidium iodide staining based flow cytometry (reference value: 3.59%); format: functional
HeLa [23] = assay: Induction of apoptosis in human HeLa cells assessed as early apoptotic cells at 80 uM measured after 3 hrs by Annexin V-FITC/propidium iodide staining based flow cytometry (reference value: 4.37%); format: functional
HeLa [24] = assay: Induction of apoptosis in human HeLa cells measured after 3 hrs by Annexin V-FITC/propidium iodide staining based flow cytometry; format: functional, cell-based
HeLa [25] = assay: Induction of apoptosis in human HeLa cells assessed as necrotic cells at 20 uM measured after 3 hrs by Annexin V-FITC/propidium iodide staining based flow cytometry (reference value: 0.61%); format: functional
HeLa [26] = assay: Induction of apoptosis in human HeLa cells assessed as late apoptotic cells at 20 uM measured after 3 hrs by Annexin V-FITC/propidium iodide staining based flow cytometry (reference value: 3.59%); format: functional
[27] = biological target: Glutathione S-transferase P (Homo sapiens) (UniProt P09211); assay: Induction of GSTP1 degradation in human A549 cells at 5 to 80 uM measured after 3 hrs by Western blot analysis; format: cell-based; details: dose 5-80 µM; outline: as §1
[28] = biological target: Glutathione S-transferase P (Homo sapiens) (UniProt P09211); assay: Induction of GSTP1 degradation in human HeLa cells assessed as reduction in total JNK expression at 20 to 80 uM measured after 3 hrs by Western blot analysis; format: cell-based; details: dose 20-80 µM; outline: as §2
[29] = biological target: Glutathione S-transferase P (Homo sapiens) (UniProt P09211); assay: Induction of GSTP1 degradation in human HeLa cells at 80 uM measured after 3 hrs in presence of ubiquitin activating enzyme E1 inhibitor PYR-41 by Western blot analysis; format: cell-based; outline: as §3
HeLa [30] = assay: Induction of reactive oxygen species generation in human HeLa cells measured after 3 hrs by DCFH-DA staining based fluorescence laser confocal microscopic analysis; format: functional, cell-based; details: dose 5-80 µM
Outline: (§4)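 HeLa cells loaded with DCFH-DA fluorescent ROS probe after treatment at the indicated concentrations. Fluorescence read at Ex/Em 488/525 by laser confocal microscopy. Rosup 50 μg/mL served as positive control.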

[31] = biological target: Glutathione S-transferase P (Homo sapiens) (UniProt P09211); assay: Induction of GSTP1 degradation in human HeLa cells at 80 uM measured after 3 hrs in presence of 20S proteasome inhibitor bortezomib by Western blot analysis; format: cell-based; outline: as §3
HeLa [32] = assay: Induction of reactive oxygen species generation in human HeLa cells at 80 uM measured after 3 hrs by DCFH-DA staining based fluorescence laser confocal microscopic analysis; format: functional, cell-based; outline: as §4
[33] = biological target: Glutathione S-transferase P (Homo sapiens) (UniProt P09211); assay: Induction of GSTP1 degradation in human HeLa cells at 5 to 80 uM measured after 3 hrs by Western blot analysis; format: cell-based; details: dose 5-80 µM; outline: as §1
[34] = biological target: Glutathione S-transferase P (Homo sapiens) (UniProt P09211); assay: Induction of GSTP1 degradation in human A549 cells at 40 to 80 uM measured after 3 hrs by Western blot analysis; format: cell-based; details: dose 40-80 µM; outline: as §1
[35] = biological target: Glutathione S-transferase P (Homo sapiens) (UniProt P09211); assay: Induction of GSTP1 degradation in human HT-1080 cells at 40 to 80 uM measured after 3 hrs by Western blot analysis; format: cell-based; details: dose 40-80 µM; outline: as §1
[36] = biological target: Glutathione S-transferase P (Homo sapiens) (UniProt P09211); assay: Induction of GSTP1 degradation in human HeLa cells at 80 uM measured after 3 hrs by Western blot analysis; format: cell-based; outline: as §1

Sequence of Glutathione S-transferase P (Homo sapiens) (P09211 2-210 limits assumed): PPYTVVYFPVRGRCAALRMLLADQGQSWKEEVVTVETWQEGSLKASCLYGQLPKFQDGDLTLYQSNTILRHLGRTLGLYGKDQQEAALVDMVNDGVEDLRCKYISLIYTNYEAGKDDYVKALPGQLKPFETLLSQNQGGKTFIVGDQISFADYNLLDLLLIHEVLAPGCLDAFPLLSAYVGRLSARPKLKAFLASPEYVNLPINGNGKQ

Structure (SMILES): C=C(CC)C(=O)c1ccc(OCC(=O)NCCNC(=O)CC23CC4CC(CC(C4)C2)C3)c(Cl)c1Cl
- Activity [1]: Active
- inhibition [2]: Active

Structure (SMILES): C=C(CC)C(=O)c1ccc(OCC(=O)OCCOCCOCCOC23CC4CC(CC(C4)C2)C3)c(Cl)c1Cl
- Activity [1]: inactive
- inhibition [2]: Active

Structure (SMILES): C=C(CC)C(=O)c1ccc(OCC(=O)OCCOC23CC4CC(CC(C4)C2)C3)c(Cl)c1Cl
- Activity [1]: inactive
- inhibition [2]: Active

Structure (SMILES): C=C(CC)C(=O)c1ccc(OCC(=O)NCCCCNC(=O)CC23CC4CC(CC(C4)C2)C3)c(Cl)c1Cl
- Activity [3]: Dose-dependent effect
- Activity (HeLa [4]): 0.75%
- viability at 80 µM (HeLa [5]): 20.5%
- viability at 10 µM (HeLa [6]): 92.5%
- viability at 40 µM (HeLa [7]): 45%
- Activity (HeLa [8]): 0.23%
- Activity (HeLa [9]): 3.28%
- Activity (HeLa [10]): 61.27%
- Activity [11]: Active
- Activity [12]: 80%
- Activity (HeLa [13]): 19.7%
- Activity (HeLa [14]): 3.7%
- Activity (HeLa [15]): 0.49%
- Activity [16]: Dose-dependent effect
- Activity [1]: Active
- Activity (HeLa [17]): 15.48%
- viability at 20 µM (HeLa [18]): 57%
- Activity [19]: Active
- Activity [20]: Active
- Activity [21]: inactive
- Activity (HeLa [22]): 34.59%
- Activity (HeLa [23]): 18.03%
- Activity (HeLa [24]): Dose-dependent effect
- Activity (HeLa [25]): 0.93%
- inhibition [2]: Active
- Activity (HeLa [26]): 26.61%
- Activity [27]: Active
- Activity [28]: Active
- Activity [29]: inactive
- Activity (HeLa [30]): Dose-dependent effect
- Activity [31]: inactive

Structure (SMILES): C=C(CC)C(=O)c1ccc(OCC(=O)O)c(Cl)c1Cl [ETHACRYNIC ACID]
- viability at 80 µM (HeLa [5]): 84.3%
- Activity (HeLa [8]): 1.72%
- Activity (HeLa [10]): 10.3%
- Activity (HeLa [32]): inactive
- Activity (HeLa [23]): 3.67%

Structure (SMILES): C=C(CC)C(=O)c1ccc(OCC(=O)NCCNC(=O)OC(C)(C)C)c(Cl)c1Cl
- Activity [33]: inactive
- Activity [34]: inactive
- Activity [35]: inactive

More lines, now with the values ahead:

- Activity [1]: inactive
- inhibition [2]: Active
Structure (SMILES): C=C(CC)C(=O)c1ccc(OCC(=O)OCCOCCOCCOCCOC23CC4CC(CC(C4)C2)C3)c(Cl)c1Cl

- Activity [1]: inactive
- inhibition [2]: Active
Structure (SMILES): C=C(CC)C(=O)c1ccc(OCC(=O)OCCOCCOC23CC4CC(CC(C4)C2)C3)c(Cl)c1Cl

- Activity [1]: Active
- inhibition [2]: Active
Structure (SMILES): C=C(CC)C(=O)c1ccc(OCC(=O)NCCCCCCNC(=O)CC23CC4CC(CC(C4)C2)C3)c(Cl)c1Cl

- Activity [1]: Active
- inhibition [2]: Active
Structure (SMILES): C=C(CC)C(=O)c1ccc(OCC(=O)NC23CC4CC(CC(C4)C2)C3)c(Cl)c1Cl

- Activity [36]: Active
Structure (SMILES): C=C(CC)C(=O)c1ccc(OCC(=O)NCCCCCCNC(=O)OC(C)(C)C)c(Cl)c1Cl

— ChEMBL document CHEMBL4706742, “Induction of Apoptosis in Cancer Cells by Glutathione Transferase Inhibitor Mediated Hydrophobic Tagging Molecules” (2021)
